Source: PubChem BioAssay
Calls of active or inactive are those of the source. Rule as the data show it, unless noted: active = inhibition above about 30%; inactive = the rest.

Experiments:
[1] = SK-BR-3 cell growth inhibitors, pilot screen, 24 h, human (AID 572;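 active = viability at or below 10% of carrier control in both of two separate runs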;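 also: compound exposure lasted between 18 and 24 h rather than exactly 24 h; 100% = carrier-treated control wells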); details: SK-BR-3 viability, CellTiter-Glo luminescence, at 10 µM, stronger effect = lower value
[2] = HUVEC growth inhibition – cell-based, human, primary screen (AID 575;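 active = viability at or below 30% in both replicate assays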;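 also: 100% = median of untreated cell wells with 0.1% DMSO on each plate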); details: HUVEC proliferation, CellTiter-Glo luminescence, 72 h; at 10 µM; stronger effect = lower value
Method in brief: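 Test system: HUVEC primary cells. Quantity: 1250 endothelial cells in each well. Dosing: single-point 10 µM, DMSO 0.1% final. Incubation: 72 h treatment at 37 °C. Measured by: CTG luminescence. Control set: DMSO cell controls and MePR drug controls. Plate: collagen-coated 384-well format.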

[3] = growth inhibitors of H69AR lung tumor, primary screen, human, duplicate replicates (AID 580;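 active = viability at or under a set limit in both replicates, limit being median viability minus 3 SD, cut at about 48% in these data, passing the limit was not always enough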;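 also: 100% = mean luminescence of untreated wells and 0% = no signal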); details: H69AR lung tumor cells viability, ATP luminescence, 72 h; at 10 µM; stronger effect = lower value
[4] = reversal of MRP1-mediated doxorubicin resistance, pilot screen, H69AR cells, doxorubicin co-treatment (AID 601;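 active = viability loss from added drug above about 55%, and viability with drug at most 40%, in both replicates, limit read from the data, passing the limit was not always enough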); details: CellTiter-Glo, 72 h, at 10 µM; for differential viability (reversal): stronger effect = higher value
[5] = 384-well plate pilot, post-Golgi transport modulator project, inhibition of yeast transport mutant growth (AID 636; in the data active = inhibition above about 31%); details: absorbance 615 nm, about 18 h, stronger effect = higher value
[6] = growth suppression of yeast trafficking mutant, preliminary HTS, modulators of trafficking downstream of Golgi apparatus project, 1536-format plate, OD 615 nm (AID 637); details: yeast transport mutant growth, absorbance 615 nm, 18 h; stronger effect = higher value
[7] = H69AR cells + 2 uM doxorubicin, measured here: viability with 2 uM doxorubicin, stronger effect = lower value
[8] = H69AR cells, compound alone cytotoxicity

Row | SMILES | viability [1] | viability [2] | viability [3] | differential viability (reversal) ([4]; H69AR cells + 2 uM doxorubicin) | viability [4, 7] | viability [4, 8] | inhibition [5] | inhibition [6]
1 | CCC(CCC(=O)Nc1cccc(C(=O)O)c1)C(=O)O (configuration not stated) | 62% (inactive) | 107% (inactive) | 103% (inactive) | 2.19% (inactive) | 101% | 103% | -0.82% (inactive) | 2.36% (inactive)
2 | Cc1cc(C(F)(F)F)c2c(C)nn(CCc3nn[nH]n3)c2n1 | 105% (inactive) | 91.4% (inactive) | 96.1% (inactive) | -1.98% (inactive) | 98.1% | 96.1% | 0.14% (inactive) | 12.2% (inactive)
3 | CCOc1ccc(NC(=O)C2CC(=O)N(CC)C(=Nc3ccc4c(c3)OCO4)S2)cc1 (configuration not stated) | 87% (inactive) | 109% (inactive) | 84% (inactive) | -0.76% (inactive) | 84.7% | 84% | -2.84% (inactive) | -5.64% (inactive)
4 | Cc1nc2c(-c3ccccc3)c(C)[nH]n2c(=O)c1Cl | 93% (inactive) | 72.7% (inactive) | 77.5% (inactive) | -19.2% (inactive) | 96.8% | 77.5% | -0.55% (inactive) | 11.8% (inactive)
5 | O=C(c1ccc(Cl)cc1)N1CCCOC1 | 89% (inactive) | 113% (inactive) | 92% (inactive) | 7.33% (inactive) | 84.7% | 92% | -8.11% (inactive) | -1.27% (inactive)
6 | CCOc1ccc(NC(=O)Cn2nnc(-c3ccccc3F)n2)cc1 | 105% (inactive) | 100% (inactive) | 94.6% (inactive) | 7.41% (inactive) | 87.2% | 94.6% | -4.42% (inactive) | -2.3% (inactive)
7 | Cc1nc2ccccc2c(=O)n1NC(=O)Nc1ccccc1 | 111% (inactive) | 95.1% (inactive) | 107% (inactive) | 10.6% (inactive) | 96% | 107% | -1.2% (inactive) | -1.82% (inactive)
8 | CCOC(=O)Nc1ccc(NS(=O)(=O)c2ccc(C)cc2)cc1 | 72% (inactive) | 86.6% (inactive) | 83.7% (inactive) | -12.3% (inactive) | 96.1% | 83.7% | 1.92% (inactive) | -7.42% (inactive)
9 | N#Cc1c(N)oc(-c2cccs2)c1-c1cccs1 | 107% (inactive) | 107% (inactive) | 95% (inactive) | 1.77% (inactive) | 93.2% | 95% | -6.93% (inactive) | -3.82% (inactive)
10 | O=S(=O)(Nn1cnnc1)c1ccccc1Cl | 84% (inactive) | 109% (inactive) | 89.3% (inactive) | -3.4% (inactive) | 92.7% | 89.3% | 4% (inactive) | 7.09% (inactive)
11 | CCN(CC(=O)Nc1ccc2c(c1)OCCO2)Cc1cc(=O)oc2cc(C)c(C)cc12 | 93% (inactive) | 82.2% (inactive) | 73.8% (inactive) | 5.8% (inactive) | 68% | 73.8% | -5.75% (inactive) | 3.09% (inactive)
12 | Cc1c(NC(=O)Cn2nc(C(=O)O)c3ccccc3c2=O)c(=O)n(-c2ccccc2)n1C | 116% (inactive) | 102% (inactive) | 101% (inactive) | 0.425% (inactive) | 100% | 101% | 2.88% (inactive) | -6.45% (inactive)
13 | N#CCOc1nc(N2CCOCC2)nc(N2CCOCC2)n1 | 99% (inactive) | 96.6% (inactive) | 90.8% (inactive) | -0.985% (inactive) | 91.8% | 90.8% | -7.3% (inactive) | -2.73% (inactive)
14 | CN(C)CCOC(=O)C(c1ccccc1)C1(O)CCCC1 (configuration not stated) | 127% (inactive) | 92.9% (inactive) | 102% (inactive) | 4.65% (inactive) | 97% | 102% | -1.43% (inactive) | 2.33% (inactive)
15 | CC1Oc2ccccc2N(Cc2ccccc2Cl)C1=O (configuration not stated) | 77% (inactive) | 110% (inactive) | 89.1% (inactive) | 11.3% (inactive) | 77.8% | 89.1% | -5.34% (inactive) | 2% (inactive)
16 | CCC(=O)N(Cc1ccco1)c1nc(-c2cc(OC)ccc2OC)cs1 | 105% (inactive) | 42.8% (inactive) | 69.3% (inactive) | -0.87% (inactive) | 70.2% | 69.3% | -2% (inactive) | -2.91% (inactive)
17 | COc1ccc(S(=O)(=O)NCCSCc2ccco2)cc1Cl | 48% (inactive) | 102% (inactive) | 92.4% (inactive) | 1.13% (inactive) | 91.3% | 92.4% | -6.3% (inactive) | 4% (inactive)

Row | SMILES | viability [1] | viability [2] | viability [3] | differential viability (reversal) ([4]; H69AR cells + 2 uM doxorubicin) | viability [4, 7] | viability [4, 8] | inhibition [5] | inhibition [6]
18 | O=C(CN1CCCN(S(=O)(=O)c2ccc(F)cc2)CC1)Nc1ccccc1Br | 84% (inactive) | 87.7% (inactive) | 76.3% (inactive) | -7.18% (inactive) | 83.5% | 76.3% | 1.17% (inactive) | -1.48% (inactive)
19 | CS(=O)(=O)N1CCc2cc(S(=O)(=O)Nc3ccc4oc5c(c4c3)CCCC5)ccc21 | 76% (inactive) | 43.3% (inactive) | 88.9% (inactive) | -13.8% (inactive) | 103% | 88.9% | -2.47% (inactive) | 0% (inactive)
20 | COC(=O)c1ccc(CSc2nc3ccccc3s2)o1 | 101% (inactive) | 88.7% (inactive) | 85% (inactive) | -19.3% (inactive) | 104% | 85% | -4.93% (inactive) | -3.09% (inactive)
21 | COC(=O)C1=C(C)N(Cc2ccco2)C(=O)C1 | 96% (inactive) | 103% (inactive) | 96.1% (inactive) | 5.42% (inactive) | 90.7% | 96.1% | -7.53% (inactive) | 5.82% (inactive)
22 | Clc1ccc(Cl)c(-c2nn3c(Cn4cnc5ccccc54)nnc3s2)c1 | 78% (inactive) | 98.5% (inactive) | 102% (inactive) | 6.11% (inactive) | 96% | 102% | -6.3% (inactive) | -0.18% (inactive)
23 | CNC[C@H](O)c1cccc(O)c1 | 131% (inactive) | 93.7% (inactive) | 92.5% (inactive) | 7.67% (inactive) | 84.8% | 92.5% | -1.56% (inactive) | 2.5% (inactive)
24 | Cc1c(Cl)cccc1Nc1ccccc1C(=O)O | 108% (inactive) | 56.7% (inactive) | 111% (inactive) | 9% (inactive) | 102% | 111% | -1.17% (inactive) | 5.33% (inactive)
25 | NC(N)=Nc1nc(CSCC/C(N)=N/S(N)(=O)=O)cs1 | 89% (inactive) | 98.5% (inactive) | 95.8% (inactive) | -8.47% (inactive) | 104% | 95.8% | 3.9% (inactive) | 5.33% (inactive)
26 | O=C(CN1CCN(c2nc(-c3ccc(F)cc3)cs2)CC1)NCc1ccc2c(c1)OCO2 | 175% (inactive) | 69% (inactive) | 91.2% (inactive) | 15.9% (inactive) | 75.2% | 91.2% | -6.49% (inactive) | 13.5% (inactive)
27 | CSCCC(NC(=O)CCN1C(=O)c2ccccc2C1=O)C(=O)O (configuration not stated) | 85% (inactive) | 101% (inactive) | 98.5% (inactive) | 13.8% (inactive) | 84.7% | 98.5% | -3.01% (inactive) | 6.73% (inactive)
28 | Cc1cccc(-n2c(SCc3cc(=O)n4ccsc4n3)nc3ccccc32)c1 | 93% (inactive) | 66.1% (inactive) | 78.5% (inactive) | -9.64% (inactive) | 88.1% | 78.5% | 3.01% (inactive) | 40% (active)
29 | COc1ccc2c(c1)c(CC(=O)O)c(C)n2C(=O)c1ccc(Cl)cc1 | 99% (inactive) | 69.3% (inactive) | 95.6% (inactive) | 3.25% (inactive) | 92.3% | 95.6% | -4.16% (inactive) | 0.5% (inactive)
30 | COc1ccc(-c2noc(COc3ccc(C)c(C)c3)n2)cc1OC | 110% (inactive) | 108% (inactive) | 94.1% (inactive) | -2.45% (inactive) | 96.6% | 94.1% | -7.3% (inactive) | -1.64% (inactive)
31 | O=C(O)c1ccc(COc2c(F)c(F)c(F)c(F)c2F)o1 | 78% (inactive) | 106% (inactive) | 92.9% (inactive) | -8.1% (inactive) | 101% | 92.9% | 0.14% (inactive) | 19.4% (inactive)
32 | CCOCCCN(Cc1cc2cc(C)cc(C)c2[nH]c1=O)C(=O)N(CC)CC | 58% (inactive) | 116% (inactive) | 82% (inactive) | -2.52% (inactive) | 84.5% | 82% | 0.93% (inactive) | 10% (inactive)
33 | O=C1CC(c2ccccc2)Cc2nc(N3CCc4ccccc43)ncc21 (configuration not stated) | 79% (inactive) | 108% (inactive) | 76.5% (inactive) | 12% (inactive) | 64.6% | 76.5% | -6.89% (inactive) | 1.82% (inactive)
34 | CC(=O)OC(C(=O)NC1CCCCC1)c1ccncc1 (configuration not stated) | 88% (inactive) | 98% (inactive) | 109% (inactive) | 21.3% (inactive) | 87.7% | 109% | -0.14% (inactive) | -0.48% (inactive)
